Measured values reported in article PMC5694347 (Clinical cancer research : an official journal of the …, 2015).

Columns and labels:
[1] = test system: pevonedistat–NEDD8 adduct; assay: Bone marrow aspirate immunohistochemistry for pevonedistat–NEDD8 adduct; format: in vivo, human; conditions: one patient treated at 25 mg/m^2, pre-dose and post-dose sample
Outline: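 Patients with marrow involvement received IV pevonedistat over 1 h. Marrow aspirates were taken at screening and 2–6 h after the cycle 1 dose on day 2 (schedule A) or day 4 (schedule B). Aspirates were clotted, formalin-fixed and paraffin-embedded. Adduct-specific antibody was applied 1 h at 37°C, then biotinylated goat anti-rabbit secondary 32 min at room temperature, with DAB detection. Slides were counterstained and whole-slide imaged at 20x.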

[2] = test system: relapsed and/or refractory lymphoma or MM; assay: Antitumor activity: disease response; format: in vivo, human
[3] = test system: patients with AML and myelodysplastic syndromes (MDS); conditions: same dosing as schedule B (days 1, 4, 8, 11); cited from earlier work

NS(=O)(=O)OC[C@@H]1C[C@@H](n2ccc3c(N[C@H]4CCc5ccccc54)ncnc32)C[C@@H]1O [pevonedistat]
Pevonedistat–NEDD8 adduct in bone marrow aspirate [1]: not detected
Duration of SD ([2]; 5 MM patients who received ≥5 cycles): 3.22–6.01 months
Duration of SD ([2]; 7 lymphoma patients who received ≥5 cycles): 3.25–9.53 months
Best response in MM patients ([2]; MM patients): best responses of only SD
MTD in AML/MDS patients [3]: 83 mg/m^2
